In ChEMBL document CHEMBL3352760, “Nanomolar-Potency Small Molecule Inhibitor of STAT5 Protein” (ACS Med Chem Lett, 2014):
The source made the active and inactive calls. No cut-off for these calls is given here.

Assays:
[1] = biological target: T1, Signal transducer and activator of transcription 5B (Homo sapiens, UniProt P51692); assay: Inhibition of STAT5B SH2 domain (unknown origin)-5-FAM-GpYLVLDKW interaction compound treated for 15 mins by fluorescent polarization assay
T1 sequence (P51692 whole entry): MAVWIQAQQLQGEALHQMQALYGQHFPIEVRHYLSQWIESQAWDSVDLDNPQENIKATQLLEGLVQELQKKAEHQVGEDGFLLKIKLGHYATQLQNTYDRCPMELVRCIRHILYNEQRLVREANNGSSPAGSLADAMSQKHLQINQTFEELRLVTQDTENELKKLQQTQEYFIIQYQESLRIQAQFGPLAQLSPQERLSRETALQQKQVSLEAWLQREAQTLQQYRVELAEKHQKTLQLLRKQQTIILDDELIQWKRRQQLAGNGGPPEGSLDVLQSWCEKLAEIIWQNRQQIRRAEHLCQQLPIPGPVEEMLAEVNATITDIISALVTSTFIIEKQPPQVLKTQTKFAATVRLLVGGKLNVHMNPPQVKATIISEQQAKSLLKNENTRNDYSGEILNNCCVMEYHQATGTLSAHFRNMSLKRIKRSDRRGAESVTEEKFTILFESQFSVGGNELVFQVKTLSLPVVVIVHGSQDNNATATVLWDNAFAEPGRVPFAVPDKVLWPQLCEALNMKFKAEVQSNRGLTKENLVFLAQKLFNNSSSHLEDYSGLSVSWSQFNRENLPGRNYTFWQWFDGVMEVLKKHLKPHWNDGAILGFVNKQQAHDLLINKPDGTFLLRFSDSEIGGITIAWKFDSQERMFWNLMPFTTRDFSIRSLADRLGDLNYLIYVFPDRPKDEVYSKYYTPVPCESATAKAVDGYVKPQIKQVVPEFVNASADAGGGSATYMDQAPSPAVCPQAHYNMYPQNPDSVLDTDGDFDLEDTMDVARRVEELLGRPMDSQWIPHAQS
Summary of the method: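 Fluorescence polarization used STAT5B SH2 domain bound to the fluorescein-labelled phosphopeptide 5-FAM-GpYLVDKW, with inhibitor tested up to 100 μM. Polarization was read every 15 min over 1 h to confirm the probe stayed bound and to pick the time of maximal change. Ki values were derived from the data.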

[2] = system: K562; assay: Cytotoxicity against human K562 cells assessed as reduction in cell viability after 72 hrs by CellTiter-Blue assay; assay type: functional, cell-based; details: K562, 72 h
Summary of the method: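 K562 (Bcr-Abl) and MV-4;11 (FLT3-ITD) leukemia cells were exposed to inhibitor over 0.78–50 μM for 72 h. Viability was read by CellTiter-Blue and IC50 taken from the dose series.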

[3] = biological target: Signal transducer and activator of transcription 3 (Homo sapiens) (UniProt P40763); details: MDA-MB-231, 15 uM
[4] = system: K562; assay: Inhibition of STAT5 phosphorylation at Y694 residue in human K562 cells assessed as decreases in MYC expression after 5 hrs by Western blotting; assay type: cell-based
Summary of the method: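 K562 cells were dosed for 5 h at the same concentrations used for pSTAT5 inhibition. MYC protein was followed by immunoblot.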

[5] = biological target: T1, Signal transducer and activator of transcription 5B; assay: Binding affinity to full-length His-tagged STAT5B (unknown origin) by surface plasmon resonance assay
[6] = biological target: JAK2/JAK1 (Homo sapiens) (UniProt P23458+O60674); assay: Inhibition of JAK1/2 (unknown origin); assay type: protein-complex assay
[7] = system: K562; assay: Effect on total STAT5 level in human K562 cells at 15 uM after 5 hrs by Western blotting; assay type: functional, cell-based
Summary of the method: (§1)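 K562 cells were treated for 5 h across a dose range, then harvested. Immunoblots probed phospho-STAT5 (Y694), total STAT5 and cleaved PARP-1.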

[8] = system: K562; assay: Inhibition of STAT5 phosphorylation at Y694 residue in human K562 cells assessed as decreases in MCL-1 expression at 15 uM after 24 hrs by Western blotting; assay type: cell-based
Summary of the method: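 K562 cells were exposed to 15 μM for 24 h. Lysates were immunoblotted for cleaved PARP-1, cleaved caspase-3 and MCL-1.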

[9] = biological target: Receptor-type tyrosine-protein kinase FLT3 (Homo sapiens) (UniProt P36888); assay: Inhibition of FLT3 (unknown origin)
[10] = Cytotoxicity against human CD34-positive umbilical cord cells assessed as reduction in cell viability at 10 uM after 72 hrs by CellTiter-Blue assay; assay type: cell-based
Summary of the method: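 Healthy human CD34+ umbilical cord cells received a single 10 μM dose, with MV4;11 cells run alongside. Cell viability was then measured.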

[11] = system: MV4-11; assay: Cytotoxicity against human MV4-11 cells assessed as reduction in cell viability after 72 hrs by CellTiter-Blue assay; details: MV4-11, 72 h
[12] = system: MDA-MB-231; assay: Effect on total STAT3 level in human MDA-MB-231 cells at 15 uM after 5 hrs by Western blotting; assay type: functional, cell-based
Summary of the method: (§2)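 MDA-MB-231 breast cancer cells carry high pSTAT3 and negligible pSTAT5. They were treated up to 20 μM and immunoblotted for pSTAT3, total STAT3 and total STAT5.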

[13] = biological target: Tyrosine-protein kinase ABL1 (Homo sapiens) (UniProt P00519); assay: Inhibition of ABL (unknown origin)
[14] = system: MDA-MB-231; assay: Effect on total STAT5 level in human MDA-MB-231 cells at 15 uM after 5 hrs by Western blotting; assay type: functional, cell-based; summary of the method: as §2
[15] = system: K562; assay: Inhibition of STAT5 phosphorylation at Y694 residue in human K562 cells after 5 hrs by Western blotting; assay type: cell-based; summary of the method: as §1
[16] = system: K562; assay: Inhibition of STAT5 phosphorylation at Y694 residue in human K562 cells at 10 uM after 5 hrs by Western blotting; assay type: cell-based; summary of the method: as §1

Chain of Tyrosine-protein kinase ABL1 (Homo sapiens) (P00519 whole entry): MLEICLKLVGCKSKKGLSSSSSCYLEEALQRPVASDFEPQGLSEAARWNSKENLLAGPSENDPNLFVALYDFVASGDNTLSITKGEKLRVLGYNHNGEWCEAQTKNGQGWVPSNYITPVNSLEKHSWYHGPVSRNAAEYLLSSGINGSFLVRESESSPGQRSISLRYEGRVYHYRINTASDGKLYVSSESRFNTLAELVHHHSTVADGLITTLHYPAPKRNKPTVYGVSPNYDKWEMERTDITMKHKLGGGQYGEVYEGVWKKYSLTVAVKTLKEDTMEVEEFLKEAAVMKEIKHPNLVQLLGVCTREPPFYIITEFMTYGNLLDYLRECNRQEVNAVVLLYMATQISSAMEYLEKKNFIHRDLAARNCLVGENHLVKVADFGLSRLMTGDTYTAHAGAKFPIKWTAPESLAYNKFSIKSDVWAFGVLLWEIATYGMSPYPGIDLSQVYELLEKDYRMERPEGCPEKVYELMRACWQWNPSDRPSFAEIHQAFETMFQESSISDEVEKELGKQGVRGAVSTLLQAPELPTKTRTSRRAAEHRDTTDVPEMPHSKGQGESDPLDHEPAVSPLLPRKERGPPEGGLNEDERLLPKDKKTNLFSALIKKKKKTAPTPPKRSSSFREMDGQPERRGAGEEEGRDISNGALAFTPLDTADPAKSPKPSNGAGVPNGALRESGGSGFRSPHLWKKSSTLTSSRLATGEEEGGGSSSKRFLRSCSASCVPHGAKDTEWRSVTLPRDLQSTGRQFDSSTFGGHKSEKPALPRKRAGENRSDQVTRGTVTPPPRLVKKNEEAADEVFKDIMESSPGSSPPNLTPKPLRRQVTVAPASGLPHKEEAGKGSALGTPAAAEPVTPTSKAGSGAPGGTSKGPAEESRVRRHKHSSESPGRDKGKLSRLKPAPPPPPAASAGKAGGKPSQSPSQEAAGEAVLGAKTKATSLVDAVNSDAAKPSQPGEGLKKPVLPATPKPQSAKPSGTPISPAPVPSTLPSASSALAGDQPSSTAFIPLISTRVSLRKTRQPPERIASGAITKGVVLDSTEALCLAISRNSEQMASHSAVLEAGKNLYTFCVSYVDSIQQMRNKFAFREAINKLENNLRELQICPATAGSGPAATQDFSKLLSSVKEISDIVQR
Chain of Receptor-type tyrosine-protein kinase FLT3 (Homo sapiens) (P36888 whole entry): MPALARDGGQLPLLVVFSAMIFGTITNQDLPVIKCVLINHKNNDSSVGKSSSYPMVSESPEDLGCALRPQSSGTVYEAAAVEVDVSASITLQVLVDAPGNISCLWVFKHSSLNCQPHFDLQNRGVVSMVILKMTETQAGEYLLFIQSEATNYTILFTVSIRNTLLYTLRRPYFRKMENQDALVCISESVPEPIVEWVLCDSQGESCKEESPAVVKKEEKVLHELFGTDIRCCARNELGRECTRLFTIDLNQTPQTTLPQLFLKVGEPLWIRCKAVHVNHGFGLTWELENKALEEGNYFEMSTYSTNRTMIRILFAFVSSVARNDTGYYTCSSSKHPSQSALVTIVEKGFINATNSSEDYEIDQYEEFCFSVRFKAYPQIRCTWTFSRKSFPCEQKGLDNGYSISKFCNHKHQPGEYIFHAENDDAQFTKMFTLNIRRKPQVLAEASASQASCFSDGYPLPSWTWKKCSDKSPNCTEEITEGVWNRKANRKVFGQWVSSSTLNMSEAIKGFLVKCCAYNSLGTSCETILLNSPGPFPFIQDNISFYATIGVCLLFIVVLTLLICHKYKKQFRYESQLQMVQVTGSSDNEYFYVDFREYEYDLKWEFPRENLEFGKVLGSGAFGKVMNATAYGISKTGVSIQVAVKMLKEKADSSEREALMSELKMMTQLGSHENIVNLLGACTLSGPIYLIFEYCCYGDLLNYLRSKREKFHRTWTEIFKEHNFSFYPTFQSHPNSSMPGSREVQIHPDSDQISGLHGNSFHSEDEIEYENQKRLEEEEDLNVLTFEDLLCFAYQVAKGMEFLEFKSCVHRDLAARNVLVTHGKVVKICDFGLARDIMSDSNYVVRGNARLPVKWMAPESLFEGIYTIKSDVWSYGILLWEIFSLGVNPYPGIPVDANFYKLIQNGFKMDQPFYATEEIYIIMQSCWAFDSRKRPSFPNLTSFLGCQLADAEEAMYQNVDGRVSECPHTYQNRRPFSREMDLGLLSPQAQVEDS
Chain of Signal transducer and activator of transcription 3 (Homo sapiens) (P40763 whole entry): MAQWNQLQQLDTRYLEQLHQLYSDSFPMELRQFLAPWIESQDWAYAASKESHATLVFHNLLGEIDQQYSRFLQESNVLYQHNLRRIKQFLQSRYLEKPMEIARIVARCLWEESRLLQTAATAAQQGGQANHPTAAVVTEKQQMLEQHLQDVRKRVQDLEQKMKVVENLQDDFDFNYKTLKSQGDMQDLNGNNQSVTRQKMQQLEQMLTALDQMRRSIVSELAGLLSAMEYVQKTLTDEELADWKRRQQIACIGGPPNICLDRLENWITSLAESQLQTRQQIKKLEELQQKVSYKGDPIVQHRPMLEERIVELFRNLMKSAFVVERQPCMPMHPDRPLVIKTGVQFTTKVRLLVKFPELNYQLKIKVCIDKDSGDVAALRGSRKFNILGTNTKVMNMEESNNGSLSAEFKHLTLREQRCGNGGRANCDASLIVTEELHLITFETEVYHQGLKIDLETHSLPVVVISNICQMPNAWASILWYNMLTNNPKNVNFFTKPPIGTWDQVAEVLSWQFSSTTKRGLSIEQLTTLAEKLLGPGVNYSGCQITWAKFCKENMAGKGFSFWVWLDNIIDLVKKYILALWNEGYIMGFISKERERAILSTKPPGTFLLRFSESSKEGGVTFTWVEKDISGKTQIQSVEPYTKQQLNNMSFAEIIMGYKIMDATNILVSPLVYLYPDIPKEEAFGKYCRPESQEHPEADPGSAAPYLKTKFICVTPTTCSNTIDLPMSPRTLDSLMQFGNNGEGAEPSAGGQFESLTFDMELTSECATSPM

| Structure (SMILES) | Ki [1] [µM] | further results |
| --- | --- | --- |
| Cc1cc(C)c(S(=O)(=O)N(C)CC(=O)N(Cc2cccs2)c2ccc(C(=O)O)c(O)c2)c(C)c1 | > 60 |  |
| CN(CC(=O)N(Cc1cc(C(C)(C)C)cc(C(C)(C)C)c1)c1ccc(C(=O)O)c(O)c1)S(=O)(=O)c1c(F)c(F)c(F)c(F)c1F | 11.5 | IC50 [2]: 3 µM |
| Cc1cc(C)c(S(=O)(=O)N(C)CC(=O)N(CC23CCC(CC2)C3)c2ccc(C(=O)O)c(O)c2)c(C)c1 | > 60 |  |
| CN(CC(=O)N(CC1CC1)c1ccc(C(=O)O)c(O)c1)S(=O)(=O)c1c(F)c(F)c(F)c(F)c1F | > 60 |  |
| Cc1ccc(CN(C(=O)CN(C)S(=O)(=O)c2c(C)cc(C)cc2C)c2ccc(C(=O)O)c(O)c2)cc1 | > 60 |  |
| Cc1cc(C)c(S(=O)(=O)N(C)CC(=O)N(CC2CCCO2)c2ccc(C(=O)O)c(O)c2)c(C)c1 (stereo unspecified) | > 60 |  |
| CN(CC(=O)N(Cc1ccccc1)c1ccc(C(=O)O)c(O)c1)S(=O)(=O)c1c(F)c(F)c(F)c(F)c1F | > 60 |  |
| O=C(O)c1ccc(N(Cc2ccc3ccccc3c2)C(=O)CN(Cc2ccc(Cl)cc2)S(=O)(=O)c2c(F)c(F)c(F)c(F)c2F)cc1O |  | IC50 [2]: 3 µM |
| CN(CC(=O)N(Cc1c(F)c(F)c(F)c(F)c1F)c1ccc(C(=O)O)c(O)c1)S(=O)(=O)c1c(F)c(F)c(F)c(F)c1F | > 60 |  |
| Cc1cc(C)c(S(=O)(=O)N(C)CC(=O)N(Cc2ccc(F)cc2)c2ccc(C(=O)O)c(O)c2)c(C)c1 | > 60 |  |
| Cc1cc(C)c(S(=O)(=O)N(C)CC(=O)N(Cc2ccc(C(C)(C)C)cc2)c2ccc(C(=O)O)c(O)c2)c(C)c1 | > 60 |  |
| Cc1cc(C)c(S(=O)(=O)N(CC(=O)N(Cc2cc(C(C)(C)C)cc(C(C)(C)C)c2)c2ccc(C(=O)O)c(O)c2)Cc2ccc(Cl)cc2)c(C)c1 |  | IC50 [2]: 3 µM |
| Cc1cc(C)c(S(=O)(=O)N(C)CC(=O)N(CC2CC2)c2ccc(C(=O)O)c(O)c2)c(C)c1 | > 60 |  |
| Cc1cc(C)c(S(=O)(=O)N(CC(=O)N(Cc2ccc3ccccc3c2)c2ccc(C(=O)O)c(O)c2)Cc2ccc(Cl)cc2)c(C)c1 |  | IC50 [2]: 3 µM |
| Cc1cc(C)c(S(=O)(=O)N(C)CC(=O)N(Cc2nccn2C)c2ccc(C(=O)O)c(O)c2)c(C)c1 | > 60 |  |
| CN(CC(=O)N(Cc1ccc2ccccc2c1)c1ccc(C(=O)O)c(O)c1)S(=O)(=O)c1c(F)c(F)c(F)c(F)c1F | 12.4 | IC50 [2]: 3 µM |
| Cc1ccc(CN(C(=O)CN(C)S(=O)(=O)c2c(F)c(F)c(F)c(F)c2F)c2ccc(C(=O)O)c(O)c2)cc1 | > 60 |  |
| CN(CC(=O)N(Cc1nccn1C)c1ccc(C(=O)O)c(O)c1)S(=O)(=O)c1c(F)c(F)c(F)c(F)c1F | > 60 |  |
| CN(CC(=O)N(Cc1ccc(C(C)(C)C)cc1)c1ccc(C(=O)O)c(O)c1)S(=O)(=O)c1c(F)c(F)c(F)c(F)c1F | > 60 |  |
| Cc1cc(C)c(S(=O)(=O)N(C)CC(=O)N(Cc2ccc3ccccc3c2)c2ccc(C(=O)O)c(O)c2)c(C)c1 | 6.62 | IC50 [2]: 3 µM |
| CN(CC(=O)N(CC1CCCO1)c1ccc(C(=O)O)c(O)c1)S(=O)(=O)c1c(F)c(F)c(F)c(F)c1F (stereo unspecified) | > 60 |  |
| CN(CC(=O)N(Cc1cccs1)c1ccc(C(=O)O)c(O)c1)S(=O)(=O)c1c(F)c(F)c(F)c(F)c1F | > 60 |  |
| Cc1cc(C)c(S(=O)(=O)N(C)CC(=O)N(Cc2cc(C(C)(C)C)cc(C(C)(C)C)c2)c2ccc(C(=O)O)c(O)c2)c(C)c1 | 4.77 | IC50 [2]: 3 µM |
| CC(C)(C)c1cc(CN(C(=O)CN(Cc2ccc(Cl)cc2)S(=O)(=O)c2c(F)c(F)c(F)c(F)c2F)c2ccc(C(=O)O)c(O)c2)cc(C(C)(C)C)c1 |  | inhibition [3]: inactive; inhibition [4]: Dose-dependent effect; Kd [5]: 0.042 µM; inhibition [6]: inactive; Activity [7]: inactive; IC50 [2]: 3 µM; inhibition [8]: Active; inhibition [9]: inactive; Activity [10]: Non-toxic; IC50 [11]: 3.5 µM; Activity [12]: inactive; inhibition [13]: inactive; Activity [14]: inactive; inhibition [15]: Dose-dependent effect; inhibition [16]: Active |
| CN(CC(=O)N(CC12CCC(CC1)C2)c1ccc(C(=O)O)c(O)c1)S(=O)(=O)c1c(F)c(F)c(F)c(F)c1F | > 60 |  |
| CN(CC(=O)N(Cc1ccc(F)cc1)c1ccc(C(=O)O)c(O)c1)S(=O)(=O)c1c(F)c(F)c(F)c(F)c1F | > 60 |  |
| Cc1cc(C)c(S(=O)(=O)N(C)CC(=O)N(Cc2ccccc2)c2ccc(C(=O)O)c(O)c2)c(C)c1 | > 60 |  |
| Cc1cc(C)c(S(=O)(=O)N(C)CC(=O)N(Cc2c(F)c(F)c(F)c(F)c2F)c2ccc(C(=O)O)c(O)c2)c(C)c1 | > 60 |  |
